This series can be described thus: Toxicity liver stage against HepG2, at 10uM. The series is classed as cell-based. On the set-up: test concentration 10 uM, cell line HepG2-A16-CD81EGFP. Conditions: human, HepG2-A16-CD81EGFP cells; read-out: INHIBITION
The method, boiled down: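 Uninfected HepG2-A16-CD81EGFP cells, 3 × 10^3 per well, 1536-well, plated on prespotted compound at 10 μM final, parasite-free screening media added to match infected plates; puromycin 10 μM positive, DMSO 0.5% negative; run in parallel with 48 h PbLuc assay at 37 °C, 5% CO2; viability by CellTiter-Glo luminescence, normalized to controls.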

As to `CN(Cc1ccccn1)C(=O)[C@H]1CO[C@H]2CCN(CC3CC3)C[C@H]2C1`, the cytotoxicity at 10 µM is -105%.

In the case of `Cc1ccc(C(=O)NCC(c2cnn(C)c2)N(C)C)c(O)c1` (stereo unspecified), the cytotoxicity at 10 µM was -7.93%.

Regarding `O=C(Cc1ccccn1)N1CCC2(CC1)CN(c1ccccn1)CCO2`, the cytotoxicity at 10 µM turned out to be 8.85%.

Turning to `O=C(c1ccc(N2CCCCCC2)nn1)N1CCc2ccccc21`, the cytotoxicity at 10 µM is -8.04%.

As for `COc1ccc(OC)c2c(C)cc(N(C)Cc3cc(C)on3)nc12`, the cytotoxicity at 10 µM was 1.42%.

`CCc1ccc(S(=O)(=O)Nc2cn(C)cc(Br)c2=O)cc1`: the cytotoxicity at 10 µM was -10.8%.

On to `CN(CCn1cnnc1)S(=O)(=O)c1ccc(C(F)(F)F)nc1`, for which the cytotoxicity at 10 µM came to 6.71%.

For `CCc1nccn1C1CCCN(C(=O)c2cn3cccnc3n2)C1` (stereo unspecified), the cytotoxicity at 10 µM came out at 92.6%.

`O=c1cc2c(nn1CN1CCSCC1)CCC2`: the cytotoxicity at 10 µM was -4.86%.

For `CN(Cc1ccc(C(N)=O)cc1)c1ccc(C(F)(F)F)cn1`, the cytotoxicity at 10 µM came out at 7.98%.

For `Cc1ccc(C(=O)N2CCC3(CCCN(c4ccc(C)nn4)C3)C2)cn1` (stereo unspecified), the cytotoxicity at 10 µM was -112%.

In the case of `O=C(N1CCCC1)N1CCC2(CC1)C(=O)N(CC1CC1)c1ccccc12`, the cytotoxicity at 10 µM turned out to be 7.15%.

Consider `O=C(NCc1ccco1)[C@H]1CC[C@@H]2[C@@H](CCN2c2ncc(F)cn2)O1`, for which the cytotoxicity at 10 µM is -78.4%.

Turning to `CC(C)N(C)C(=O)C1CSCN1S(=O)(=O)c1cccs1` (stereo unspecified), the cytotoxicity at 10 µM was -5.96%.

As for `CNc1cc(-c2ccncc2)ncn1`, the cytotoxicity at 10 µM was -13.9%.

Turning to `CC(C)CCN1C2(CCN(Cc3nccs3)C2)c2ccccc2S1(=O)=O` (stereo unspecified), the cytotoxicity at 10 µM was -65%.

As to `CC(=O)N1CCCn2nc(CNS(=O)(=O)c3cc(C)cs3)cc2C1`, the cytotoxicity at 10 µM was -9.58%.

Consider `O=c1[nH]c2ncccc2n1C1CCNCC1`, for which the cytotoxicity at 10 µM is 11.5%.

Turning to `CCOC(C)C(=O)NCc1cccc(CN2CCCCCC2)c1` (stereo unspecified), the cytotoxicity at 10 µM came out at 15.5%.

In the case of `O=C(CCc1ccc(Br)cc1)NCc1nnc[nH]1`, the cytotoxicity at 10 µM came out at 0.163%.

In the case of `Cc1cccc(C(=O)N2CCCC2)c1NCC(=O)NC1(C#N)CCCC1`, the cytotoxicity at 10 µM is -11.5%.

On to `CCNc1nc(C)c(C(=O)N(C)Cc2noc(C)n2)s1`, for which the cytotoxicity at 10 µM was 2.43%.

For `CCC(C)Oc1ccccc1Cn1cc2[nH]cccc-2c1=O` (stereo unspecified), the cytotoxicity at 10 µM was -0.0261%.

For the compound `CC(=O)c1cccc(OCCCC(=O)NCC2CCCN2C)c1` (stereo unspecified), the cytotoxicity at 10 µM came to 0.71%.

For `Cn1c(N2CC[C@H](O)C2)nc2cc(C(N)=O)ccc21`, the cytotoxicity at 10 µM worked out at 5.83%.

In the case of `O=C1COc2ccc(S(=O)(=O)NCc3ccccc3)c3c2N1CCC3`, the cytotoxicity at 10 µM is -7.48%.

Regarding `NC(=O)N1CCCC(C(=O)NCCc2nc(Cc3ccccc3)no2)C1` (stereo unspecified), the cytotoxicity at 10 µM was determined as 8.5%.

In the case of `COc1cccc2c1ccn2CCNC(=O)C1CCC1`, the cytotoxicity at 10 µM is -3.54%.

For `Cc1cnc(N2CCN3C[C@H](OCc4cccc(C)n4)C[C@H]3C2)nc1`, the cytotoxicity at 10 µM was -1.25%.

On to `O=C(NCCC1COc2ccccc2O1)c1ccc(-c2cn[nH]c2)nc1` (stereo unspecified), for which the cytotoxicity at 10 µM came to 4.65%.

For the compound `CN(CCn1ccc2ccccc21)C(=O)CS(C)(=O)=O`, the cytotoxicity at 10 µM was -8.14%.

As to `CCCc1cc(C(=O)N2CCC3(CCCN(CCOC)C3=O)C2)cs1` (stereo unspecified), the cytotoxicity at 10 µM is -167%.

Turning to `COc1ccc(-c2n[nH]cc2CN(C)Cc2ccoc2)c(F)c1`, the cytotoxicity at 10 µM was -0.174%.

With `Cc1nn(C)c(N(C)C)c1CNCc1cccc(OCCN(C)C)c1`, the cytotoxicity at 10 µM stood at 1.38%.

For `CNCC(=O)N1CCCC1c1cncc(Oc2ccc(F)cc2)n1` (stereo unspecified), the cytotoxicity at 10 µM was -6.44%.

In the case of `CC(C)NC(=O)CN1CCSC2(CCCCC2)C1`, the cytotoxicity at 10 µM is -13.7%.

As to `c1cnc(N2CC[C@@H]3O[C@@H](COCc4cccnc4)CC[C@@H]32)nc1`, the cytotoxicity at 10 µM came to 11.2%.

`c1cnn(CC2CCCCN2c2ncnc3sccc23)c1` (stereo unspecified): the cytotoxicity at 10 µM is 9.48%.

`Cc1nc(-c2cc(Cl)c3c(c2)CC(CN)O3)c[nH]1` (stereo unspecified): the cytotoxicity at 10 µM is -12.2%.

As for `CCN(C)Cc1cccc(CNC(=O)NCCc2ccccn2)c1`, the cytotoxicity at 10 µM was determined as 2.8%.

As for `Cc1nc(S(=O)(=O)N2CCc3[nH]nc(CCC(C)C)c3C2)cn1C`, the cytotoxicity at 10 µM came out at 10.2%.

For `c1csc(-c2nc(CNCCn3cccn3)cs2)c1`, the cytotoxicity at 10 µM was -7.36%.

With `CCOC(C)C(=O)N1CCN(S(C)(=O)=O)CC1` (stereo unspecified), the cytotoxicity at 10 µM is -5.35%.

Consider `CC(C)c1nccc(C2CC(=O)Nc3n[nH]c(C4CCC4)c32)n1` (stereo unspecified), for which the cytotoxicity at 10 µM was -14.6%.

Take `CC(C)[C@H]1CN(CCCO)C[C@@H]1NC(=O)CCS(C)(=O)=O`: the cytotoxicity at 10 µM is 2.91%.

On to `Cc1cc(C)cc(OCCN(C)Cc2ccc(S(=O)(=O)N(C)C)o2)c1`, for which the cytotoxicity at 10 µM is 8.2%.

For the compound `CC(=O)N(C)CC(=O)NCC1(c2c(F)cccc2F)CCCC1`, the cytotoxicity at 10 µM is -3.86%.

For `CCN(CCS(=O)(=O)CC)CC1CCCO1` (stereo unspecified), the cytotoxicity at 10 µM is -0.157%.

Consider `CNC(=O)c1nc(CN2CCOC(C(F)(F)F)C2)no1` (stereo unspecified), for which the cytotoxicity at 10 µM was -2.08%.

With `O=C1O[C@@H]2CN(C3CCOCC3)C[C@@H]2N1CCCc1ccc(F)cc1`, the cytotoxicity at 10 µM came out at 5.77%.

In the case of `O=C(N[C@@H]1CCN(C(=O)c2cc[nH]c2)C[C@H]1O)c1ccccn1`, the cytotoxicity at 10 µM came to 5.89%.

Turning to `COc1ccc(Cl)cc1NCC(=O)N(Cc1ccncc1)C1CC1`, the cytotoxicity at 10 µM was found to be 13.7%.

`Cc1csc(C2CCCCN2C(=O)CCCn2cccn2)n1` (stereo unspecified): the cytotoxicity at 10 µM is -0.89%.

With `Cc1ccc(N2Cc3cnn(Cc4ccc(F)cc4)c3C2)nn1`, the cytotoxicity at 10 µM is 0.209%.

Take `Cc1ccc(CN2CCC3(CCCN(C(=O)N(C)C)C3)C2)cc1` (stereo unspecified): the cytotoxicity at 10 µM turned out to be 6.28%.

For `CC(C)(C)OC(=O)NCC1CCN(C(=O)c2ccc(F)cc2F)C1` (stereo unspecified), the cytotoxicity at 10 µM was 11.5%.

Consider `c1cn2c(n1)CNCC(COCC1CC1)C2` (stereo unspecified), for which the cytotoxicity at 10 µM was 17.4%.

As to `CCN1Cc2c(C(=O)NC)ncn2-c2ccccc2S1(=O)=O`, the cytotoxicity at 10 µM is -73%.

Take `CC(C)CNC(=O)CN1CCCC(c2ccc(C(=O)O)cc2)C1` (stereo unspecified): the cytotoxicity at 10 µM was -6.49%.

As for `COc1ccc2[nH]cc(C(=O)CNc3nc(C)cs3)c2c1`, the cytotoxicity at 10 µM turned out to be 6.04%.

For `COc1ccccc1C(=O)N1CCC(O)(c2cccc(C)c2C)CC1`, the cytotoxicity at 10 µM turned out to be 12.1%.

Regarding `CC(C)C1CCCN1C(=O)Nc1ccc(=O)n(C)c1` (stereo unspecified), the cytotoxicity at 10 µM was 0.581%.

`Cc1ccc(-n2c(COCC(=O)O)nc3c(C)cccc32)nc1`: the cytotoxicity at 10 µM is 2.43%.

For the compound `CCOc1ncccc1CNC(=O)N1CCCC1c1ccncc1` (stereo unspecified), the cytotoxicity at 10 µM was 21.2%.

On to `Cc1nn(C)c(C)c1C1CCCN1Cc1noc(C2CC2)n1` (stereo unspecified), for which the cytotoxicity at 10 µM is -6.95%.

For `O=C(c1ccsc1)N1C[C@H](N2CCOCC2)[C@@H]2OCCC[C@@H]21`, the cytotoxicity at 10 µM was determined as 8.28%.

In the case of `Cc1ccc(S(N)(=O)=O)cc1C(=O)N1C[C@@H](CN(C)C)[C@@H](CO)C1`, the cytotoxicity at 10 µM is -0.187%.

`COc1cccc([C@H]2CN(C(=O)c3nnc4n3CCCC4)C[C@@H]2N)c1`: the cytotoxicity at 10 µM was -2.57%.

Regarding `O=C(NCc1ccnc(O)c1)NCC1CCCC1`, the cytotoxicity at 10 µM was 3.57%.

In the case of `CN1CC2(CCCN(Cc3nnc(-c4cccc(F)c4)o3)C2)OC1=O` (stereo unspecified), the cytotoxicity at 10 µM was -1.66%.

For `CCOCCNC(=O)c1cc(Br)c2c(c1)OCCO2`, the cytotoxicity at 10 µM turned out to be 1.41%.
